In ChEMBL document CHEMBL1143616, “Potent and selective Aurora inhibitors identified by the expansion of a novel scaffold for protein kinase inhibition” (J Med Chem, 2005) one finds IC50 data, which are given here for seven molecules.

The test system of assay [1] is HeLa. The experiment in a line: Antiproliferation activity against HeLa cell line. The following applies: Homo sapiens.
The target in assay [2] is T1, Aurora kinase B (Homo sapiens, UniProt Q96GD4). Kind of assay: Inhibition of Aurora kinase B.
In assay [3] the test system is HL-60. The experiment in a line: Antiproliferation activity against human HL-60 cell line.
For assay [4], the target named is T2, Aurora kinase C (Homo sapiens, UniProt Q9UQB9).
T2 sequence (Q9UQB9 whole entry): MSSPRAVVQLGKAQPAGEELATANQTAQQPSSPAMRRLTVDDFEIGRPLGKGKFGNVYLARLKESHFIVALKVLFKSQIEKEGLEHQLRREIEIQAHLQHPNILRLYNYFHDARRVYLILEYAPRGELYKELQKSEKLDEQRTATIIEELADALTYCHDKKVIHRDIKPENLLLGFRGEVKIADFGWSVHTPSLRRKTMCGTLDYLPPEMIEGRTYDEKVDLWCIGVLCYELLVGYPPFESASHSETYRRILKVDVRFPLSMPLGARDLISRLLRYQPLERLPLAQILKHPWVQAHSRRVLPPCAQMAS
Kind of assay: Inhibition of Aurora kinase C.

For assay [5], the target named is T2, Aurora kinase C. Kind of assay: Inhibitory activity against Aurora kinase C.
For assay [6], the system named is A2780. The experiment in a line: cells. The conditions noted are these: Homo sapiens.
Assay [7] relates to HT-29. Kind of assay: Antiproliferation activity against HT-29 cell line (HT-29). The following applies: Homo sapiens.
The test system of assay [8] is HCT-116. The experiment in a line: Antiproliferation activity against human colon cancer cell line (HCT116). It counts as functional, cell-based. The gist of the method: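 HCT-116 cells seeded at 5000 cells/cm² in F12 with 10% FCS, 2 mM L-glutamine and penicillin/streptomycin, 37 °C, 5% CO₂. Next day, dilutions from a 10 mM DMSO stock were added to duplicate wells. After 72 h, cells were trypsinized and counted on a Multisizer 3 counter. Counts were expressed as % of untreated control wells, and IC50 was taken from a sigmoidal fit.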

For assay [9], the target named is T1, Aurora kinase B. The experiment in a line: Inhibitory activity against Aurora kinase B.
In assay [10] the target is T3, Aurora kinase A (Homo sapiens, UniProt O14965).
T3 sequence (O14965 whole entry): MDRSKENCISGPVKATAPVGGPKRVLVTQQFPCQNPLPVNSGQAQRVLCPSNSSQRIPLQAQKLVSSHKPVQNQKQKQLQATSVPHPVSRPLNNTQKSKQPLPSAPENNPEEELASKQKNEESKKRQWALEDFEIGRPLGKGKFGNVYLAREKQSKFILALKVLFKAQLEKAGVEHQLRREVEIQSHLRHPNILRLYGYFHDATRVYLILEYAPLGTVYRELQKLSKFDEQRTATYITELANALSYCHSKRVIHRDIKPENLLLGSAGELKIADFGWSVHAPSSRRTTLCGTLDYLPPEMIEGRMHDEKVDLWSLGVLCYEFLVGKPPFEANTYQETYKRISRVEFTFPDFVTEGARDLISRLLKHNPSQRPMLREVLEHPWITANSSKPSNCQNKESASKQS
The experiment in a line: Inhibition of Aurora kinase A. In short, it runs like this: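 GST-fused Aurora-A was made in insect cells and purified by GST affinity and gel filtration. Compounds were tested as 3-fold dilutions from 10 to 0.0005 µM. Reactions were stopped with EDTA and excess ATP, and substrate phosphorylation was read by streptavidin SPA bead counting.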

As usually defined, the IC50 is the point on the concentration scale where inhibition reaches its midpoint. High values mean lower potency, low ones higher potency.

T1 sequence (Q96GD4 whole entry): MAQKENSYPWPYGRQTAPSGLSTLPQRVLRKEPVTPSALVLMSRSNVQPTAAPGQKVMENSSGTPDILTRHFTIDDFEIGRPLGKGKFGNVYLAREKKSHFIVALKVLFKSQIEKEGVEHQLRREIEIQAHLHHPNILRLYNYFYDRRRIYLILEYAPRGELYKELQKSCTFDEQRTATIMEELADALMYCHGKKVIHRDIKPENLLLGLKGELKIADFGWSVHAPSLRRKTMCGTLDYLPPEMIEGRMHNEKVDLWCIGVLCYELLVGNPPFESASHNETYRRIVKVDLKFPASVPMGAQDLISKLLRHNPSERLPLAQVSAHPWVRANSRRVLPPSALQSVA

With `CCc1cccc(CC)c1NC(=O)N1Cc2n[nH]c(NC(=O)c3ccc(N4CCN(C)CC4)cc3)c2C1` [PHA-680632], the IC50 in assay [1] amounted to 410 nM; in assay [2], 135 nM; in [3], 130 nM; in assay [4], 120 nM; in [5] it was 120 nM; in assay [6] it was 110 nM. The results for the IC50 in assay [7], in assay [8] and in assay [9] were 80 nM, 45 nM and 135 nM, respectively.
As to `CC(C)(C)c1ccc(C(=O)Nc2n[nH]c3c2CN(C(=O)Cc2ccccc2)C3)cc1`, the IC50 worked out at 3000 nM in [8] and 130 nM in [10].
The like results for `CC(C)(C)c1ccc(C(=O)Nc2[nH]nc3c2CN(C(=O)Cc2ccsc2)C3)cc1` were, in that order, 2000 nM and 5 nM.
With `CN1CCN(c2ccc(C(=O)Nc3n[nH]c4c3CN(C(=O)c3ccco3)C4)cc2)CC1`, the IC50 in [8] came out at 900 nM; in assay [10], 160 nM.
The like results for `CN1CCN(c2ccc(C(=O)Nc3[nH]nc4c3CN(C(=O)Cc3ccsc3)C4)cc2)CC1` were, in that order, 570 nM and 65 nM.
The like results for `CC(C)(C)c1ccc(C(=O)Nc2n[nH]c3c2CN(C(=O)c2ccco2)C3)cc1` were, in that order, 2100 nM and 41 nM.
As for `CCc1cccc(CC)c1NC(=O)N1Cc2n[nH]c(NC(=O)c3ccc(C(C)(C)C)cc3)c2C1`, the IC50 in assay [8] turned out to be 2200 nM; in assay [10] it was 100 nM.
